HDAC3 inh – inhibitors of human histone deacetylase 3. 320,000 compounds, 0.15% hits. inhibition, % at 8.3 µM. O15379. recombinant HDAC3, fluorogenic peptide/trypsin coupled, fluorescence; in the data active means inhibition above about 26%, passing the limit was not always enough; inconclusive means no clear call, values can overlap the other calls
AI-2 QS mod – Vibrio harveyi AI-2 quorum sensing modulation; Vibrio harveyi JMH597 AI-2 luminescence/OD600 ratio, 9 h; hits give low values; strain lacks LuxN and CqsS sensors; 0 = neutral-control median; activity change, % at 7.5 µM; AID 2094; 300,000 compounds, 0.4% hits; in the data active means activity change below about -75%, passing the limit was not always enough; inconclusive means no clear call, values can overlap the other calls;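 further: luminescence divided by OD600 gain over 9 h not by final OD600 alone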
A1 inh – inhibitors of the anti-apoptotic protein A1, read as caspase activation; MEF A1-2A-BIM cells, Caspase-Glo 3/7 luminescence, 3 h; percent of clofoctol response, vehicle zero; caspase activation, % (no concentration beside the values); 330,000 compounds, 0.066% hits;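 active means over half of replicate activation scores above 10%, or exactly half above 10 with the replicate mean above 10; inconclusive means replicate mean below 10 yet half the replicates above 10; inactive means over half of replicates below 10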
LANA-H2A inh – blocks KSHV LANA binding to histone H2A/H2B. inhibition, % (concentration not given with the values). 320,000 compounds, 0.6% hits. cell-free LANA-H2A/H2B peptide, fluorescence polarization. Q9QR71; in the data active means inhibition mostly above about 10%, no sharp cut-off; inactive means mostly below about 6.7%
ATG4B inhibitor – inhibitors of human ATG4B cysteine protease. Q9Y4P1. ATG4B cleavage of LC3-PLA2, NBD-HPC fluorescence, 1 h. inhibition, % at 8.33 µM. 340,000 compounds, 0.51% hits. AID 504462; in the data active means inhibition above about 40%
HKDC1 inhibitor – blocks human hexokinase HKDC1 activity; Q2TB90; recombinant HKDC1, G6PDH/diaphorase resazurin coupled fluorescence; AID 493160; 340,000 compounds, 0.16% hits; inhibition, % at 20 µM;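 active means inhibition above about 35% when tested at 20 µM, limit read from the data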
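Material: recombinant HKDC1 hexokinase; Amount: HKDC1 at 5 µg/mL; Medium: Tris pH 8.0 buffer with MgCl2, Tween-20, BSA, BME; Schedule: 90 min reaction incubation at room temperature, dark; Technique: coupled resazurin fluorescence, excitation 525 nm, emission 613 nm.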
Each line names hits and unclear results; the compound was inactive in the other large screens. Rows were chosen to be rich in hits. Some 1.8% of all compounds tested hit in one or more screens of this group.

O=C(/C=C/c1ccc(F)cc1)NC(=S)NNC(=O)c1cnccn1	none
CSc1ccc(/C=C/C(=O)c2ccc(O)cc2)cc1	AI-2 QS mod -93
FC(F)(F)c1nnc(-c2ccccc2)nc1Oc1ccccc1	none
COc1ccc(CC(=O)NCc2nnc(SCC(=O)Nc3ccccc3)n2C)cc1	none
O=C(O)c1ccc(CSc2nnc(-c3ccccc3)n2-c2ccccc2)cc1	none (no result: HDAC3 inh)
Cc1ccc(OCc2cc(C(=O)NCCc3cccnc3)no2)cc1C	AI-2 QS mod -84 (no result: HDAC3 inh, A1 inh, LANA-H2A inh)
COc1ccc(S(=O)(=O)CC2(O)CCN(C(=O)C(C)(C)C)CC2)cc1	none
O=C(NCCCN1CCCC1)c1ccc2c(c1)N(Cc1cccc(Cl)c1)C(=O)c1ccccc1S2=O (stereo not given)	none
Cc1ccc2c(c1)nnn2C1CCN(S(=O)(=O)c2ccc(C(=O)O)cc2)CC1	LANA-H2A inh 126
Nc1nnc(SCCOc2cccc(Br)c2)s1	AI-2 QS mod -79
O=C(COc1coc(CN2CCc3ccccc32)cc1=O)Nc1ccc([N+](=O)[O-])cc1	none
c1ccc2c(c1)OCC(c1nnc3n1-c1ccccc1SC3)O2 (stereo not given)	LANA-H2A inh 17
CCCCc1cc(=O)oc2cc(OCC(=O)NCCN3CCOCC3)ccc12	LANA-H2A inh 15
CCOC(=O)C1C(=O)NC(c2ccccc2)=NC1c1ccc(OC)cc1 (stereo not given)	none
Cc1ccc(-c2nc3ccccc3[nH]2)cc1NC(=O)c1ccc2c(c1)OCO2	none
O=C1[C@H]2[C@@H](c3ccc(F)cc3)N3C(=O)N(c4ccc(Br)cc4)C(=O)[C@@]3(Cc3ccccc3)[C@H]2C(=O)N1C1CCCCC1	HDAC3 inh inconclusive
Cn1cccc1Cc1nnc(SCC(=O)N2CCc3ccccc32)n1-c1ccc(F)cc1	none
O=C1COc2ccc(N3C(=O)C=CC3=O)cc2N1	AI-2 QS mod -81 (no result: ATG4B inhibitor, HKDC1 inhibitor)
COc1ccc(C2=NN3C(=O)c4c(ccc(OC)c4OC)C3C2)cc1 (stereo not given)	LANA-H2A inh 38
O=C(O)C(O)(c1ccccc1)C(O)c1ccccc1 (stereo not given)	none
CCNC(=O)C1CC(=O)N(Cc2ccc3c(c2)OCO3)C(=Nc2ccc(OCC)cc2)S1 (stereo not given)	LANA-H2A inh 63
CC(C)c1nnc(NC(=O)CCC(=O)NC2CC2)s1	none
CCN(C(=O)COC(=O)c1c(NC(C)=O)sc(C)c1C)c1c(N)n(Cc2ccccc2)c(=O)[nH]c1=O	none (no result: HDAC3 inh, AI-2 QS mod, A1 inh, LANA-H2A inh)
CCc1ccc(CN(C)C(=O)C2CCC(=O)N(CCc3ccc(OC)cc3)C2)nc1 (stereo not given)	LANA-H2A inh 29
Cc1ccc2c(C)c(C)c(=O)n(C)c2c1	none (no result: HDAC3 inh, AI-2 QS mod, A1 inh, LANA-H2A inh)
COc1ccc(-c2cc(=O)oc3cc(OCC(=O)NCCN4CCOCC4)ccc23)cc1	LANA-H2A inh 16
COCCC(=O)N1CCC(Oc2ccc(C(=O)N3CCCC(OC)C3)cc2)CC1 (stereo not given)	none (no result: HDAC3 inh, A1 inh, LANA-H2A inh)
CCOC(=O)c1ccc(N2CSC3=C(C#N)C(c4cccs4)CC(=O)N3C2)cc1 (stereo not given)	HDAC3 inh 31
COC(=O)c1ccc2c(=O)n(Cc3ccco3)c(SCC(=O)Nc3ccc(C)c(Cl)c3)nc2c1	A1 inh 17
Brc1cccc(OCCSc2ncccn2)c1	AI-2 QS mod -82
Cc1ccc(C)c(N(CC(=O)NC(C)(C)C)C(=O)CCC(=O)Nc2nccs2)c1	none
COc1ccc(NC(=O)N2C3CCCC2CC(NC(=O)c2ccccc2)C3)cc1 (stereo not given)	none
CC(CCCC(C)(C)O)NCc1cn[nH]c1-c1ccc2c(c1)OCO2 (stereo not given)	none
O=C(CNC(=O)c1cnccc1C(F)(F)F)c1cccc(Cl)c1	none
COC(CN(C)C(=O)c1ccc(CS(=O)(=O)c2ccccc2C)o1)OC	LANA-H2A inh 14
COc1ccc(NC(=O)c2ccc(Oc3ncccn3)cc2)cc1	none
O=C(Nc1ccc2c(c1)OCCO2)c1ccccc1F	none
Cc1ccc(S(=O)(=O)n2c([N+](=O)[O-])cnc2C)cc1C	LANA-H2A inh 12
